Assay results taken from ChEMBL document CHEMBL3259792 (Eur J Med Chem, 2014).

Key:
[1] = tested on: Human immunodeficiency virus 1; assay: Antiviral activity against HIV1 harboring reverse transcriptase K103N/Y181C double mutant infected in human MT4 cells assessed as inhibition of virus-induced cell death measured after 5 days of infection by MTT method; assay type: functional, organism-based; details: Human immunodeficiency virus 1, MT4, 120 h
Summary of the method: (§1)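 MT-4 cells infected with the named NNRTI-resistant HIV-1 RT mutant strain, in the presence of a range of compound concentrations. Viable cells counted at day 5 post-infection by tetrazolium (MTT) colorimetry. […] Mean of 2–3 independent experiments, each in triplicate.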

[2] = tested on: Human immunodeficiency virus 1; assay: Ratio of EC50 for HIV1 harboring reverse transcriptase Y188L mutant to EC50 for wild type HIV1 NL4.3; assay type: functional
Summary of the method: (§2)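 Fold change is the EC50 against the named mutant strain divided by the EC50 against wild-type HIV-1 NL4-3. […] Means of 2–3 independent experiments in triplicate.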

[3] = tested on: Human immunodeficiency virus 1; assay: Antiviral activity against HIV1 harboring reverse transcriptase Y181C mutant infected in human MT4 cells assessed as inhibition of virus-induced cell death measured after 5 days of infection by MTT method; assay type: functional, organism-based; details: Human immunodeficiency virus 1, MT4, 120 h; summary of the method: as §1
[4] = tested on: Human immunodeficiency virus 1; assay: Antiviral activity against HIV1 NL4.3 infected in human MT4 cells assessed as inhibition of virus-induced cell death measured after 5 days of infection by MTT method; assay type: functional, organism-based; details: Human immunodeficiency virus 1, NL4.3, MT4, 120 h
Summary of the method: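 Lymphoid MT-4 cells (NIH AIDS Reagent Program) infected with HIV-1 NL4-3 in the presence of varying compound concentrations. On day 5 post-infection, viable cells were counted by MTT tetrazolium colorimetry. EC₅₀ = concentration inhibiting virus-induced cell death by 50%. Means of two to three independent experiments, each in triplicate.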

[5] = tested on: Human immunodeficiency virus 1; assay: Antiviral activity against HIV1 harboring reverse transcriptase K103N mutant infected in human MT4 cells assessed as inhibition of virus-induced cell death measured after 5 days of infection by MTT method; assay type: functional, organism-based; details: Human immunodeficiency virus 1, MT4, 120 h; summary of the method: as §1
[6] = tested on: Human immunodeficiency virus 1; assay: Ratio of EC50 for HIV1 harboring reverse transcriptase Y181C mutant to EC50 for wild type HIV1 NL4.3; assay type: functional; summary of the method: as §2
[7] = tested on: Human immunodeficiency virus 1; assay: Ratio of EC50 for HIV1 harboring reverse transcriptase K103N mutant to EC50 for wild type HIV1 NL4.3; assay type: functional; summary of the method: as §2
[8] = Cytotoxicity against human MT4 cells assessed as cell viability by MTT assay; assay type: cell-based
Summary of the method: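 Mock-infected MT-4 cells exposed to a range of compound concentrations. Viable cells measured by MTT colorimetry at day 5. CC₅₀ = concentration causing 50% death of non-infected cells. Means of two to three independent experiments, each in triplicate.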

[9] = Selectivity index, ratio of CC50 for human MT4 cells to EC50 for HIV1 NL4.3 infected in human MT4 cells; assay type: toxicity, cell-based; details: read-out: Ratio CC50/EC50
Summary of the method: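 Ratio CC₅₀/EC₅₀. CC₅₀ is from mock-infected MT-4 cells and EC₅₀ from HIV-1 NL4-3-infected MT-4 cells, both read by MTT at day 5 post-infection.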

[10] = tested on: Human immunodeficiency virus 1; assay: Antiviral activity against HIV1 harboring reverse transcriptase Y188L mutant infected in human MT4 cells assessed as inhibition of virus-induced cell death measured after 5 days of infection by MTT method; assay type: functional, organism-based; details: Human immunodeficiency virus 1, MT4, 120 h; summary of the method: as §1
[11] = target: Human immunodeficiency virus type 1 reverse transcriptase (Human immunodeficiency virus 1, UniProt Q72547, K103N); assay: Inhibition of HIV1 wild-type reverse transcriptase K103N mutant using [3H]dTTP by scintillation counting
[12] = target: T1, Human immunodeficiency virus type 1 reverse transcriptase (Human immunodeficiency virus 1, UniProt Q72547); assay: Inhibition of HIV1 wild-type reverse transcriptase Y181I/Y181C mutant using [3H]dTTP by scintillation counting
[13] = target: T1, Human immunodeficiency virus type 1 reverse transcriptase; assay: Inhibition of HIV1 wild-type reverse transcriptase using [3H]dTTP by scintillation counting
[14] = tested on: Human immunodeficiency virus 1; assay: Ratio of EC50 for HIV1 harboring reverse transcriptase K103N/Y181C double mutant to EC50 for wild type HIV1 NL4.3; assay type: functional; summary of the method: as §2
[15] = tested on: Human immunodeficiency virus 2; assay: Antiviral activity against HIV-2 ROD infected in human CEM cells assessed as protection of cells monitored by giant cell formation by microscopy; assay type: functional, organism-based; details: Human immunodeficiency virus 2, ISOLATE ROD, CCRF-CEM
Summary of the method: (§3)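 Human CEM cultures (~3 × 10⁵ cells/mL) infected with ~100 CCID₅₀ per mL of HIV-1 IIIB or HIV-2 ROD, seeded with serial compound dilutions. Incubated 4 days at 37 °C; syncytium (giant cell) formation scored by microscopy. EC₅₀ = concentration protecting cells from viral cytopathicity by 50%. Means of two to three independent experiments, each in triplicate.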

[16] = target: Human immunodeficiency virus type 1 reverse transcriptase (Human immunodeficiency virus 1, UniProt Q72547, L100I); assay: Inhibition of HIV1 wild-type reverse transcriptase L100I mutant using [3H]dTTP by scintillation counting
Summary of the method: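 RNA-dependent DNA polymerase activity of recombinant RT (2–4 nM) on poly(rA)/oligo(dT) 10:1 with [3H]dTTP (1 Ci/mmol). Incubation at 37 °C. Acid-insoluble radioactivity collected on GF/C filters after 5% cold TCA, counted by scintillation.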

[17] = tested on: Human immunodeficiency virus 1; assay: Ratio of EC50 for HIV1 harboring reverse transcriptase […] mutant to EC50 for wild type HIV1 NL4.3; assay type: functional; summary of the method: as §2
[18] = tested on: Human immunodeficiency virus 1; assay: Antiviral activity against HIV1 3B infected in human CEM cells assessed as protection of cells monitored by giant cell formation by microscopy; assay type: functional, organism-based; details: Human immunodeficiency virus 1, 3B, CCRF-CEM; summary of the method: as §3
[19] = tested on: Human immunodeficiency virus 1; assay: Antiviral activity against HIV1 harboring reverse transcriptase […] mutant infected in human MT4 cells assessed as inhibition of virus-induced cell death measured after 5 days of infection by MTT method; assay type: functional, organism-based; details: Human immunodeficiency virus 1, MT4, 120 h; summary of the method: as §1

| Structure (SMILES) | EC50 [1] [µM] | Ratio EC50 [2] | EC50 [3] [nM] | EC50 [4] [nM] | EC50 [5] [nM] | Ratio EC50 [6] | Ratio EC50 [7] | CC50 [8] [µM] | selectivity ratio [9] | EC50 [10] [µM] | IC50 [11] [µM] | IC50 [12] [µM] | IC50 [13] [nM] | Ratio EC50 [14] | EC50 [15] [µM] | IC50 [16] [nM] | Ratio EC50 [17] | EC50 [18] [nM] | EC50 [19] [nM] |
| --- | --- | --- | --- | --- | --- | --- | --- | --- | --- | --- | --- | --- | --- | --- | --- | --- | --- | --- | --- |
| Cc1cn([C@H]2C[C@H](N=[N+]=[N-])[C@@H](CO)O2)c(=O)[nH]c1=O [ZIDOVUDINE] | 0.016 | 8.9 | 6 | 3.7 | 16 | 1.6 | 4.3 | > 30.6 | > 8270 | 0.033 | – | – | – | – | – | – | – | – | – |
| Cc1cc(C)cc(S(=O)(=O)c2c(C(=O)NCCc3ccccc3C)[nH]c3ccc(Cl)cc23)c1 | > 51.9 | – | – | – | 100 | – | 16 | > 52 | > 8380 | – | 12.4 | > 20 | 288 | >8383 | > 10 | 200 | 3.2 | 9.1 | 20 |
| Cc1cc(C)cc(CNC(=O)c2[nH]c3ccc(Cl)cc3c2S(=O)(=O)c2cc(C)cc(C)c2)c1 | > 51.8 | – | > 2000 | 4.2 | 180 | >476 | 43 | > 52 | > 12400 | – | > 20 | > 20 | 7000 | >12332 | > 2 | 5900 | 15 | 28 | 65 |
| Cc1cc(C)cc(S(=O)(=O)c2c(C(=O)NCc3ccc(Cl)cc3)[nH]c3ccc(Cl)cc23)c1 | > 51.3 | >6255 | 451 | 8.2 | 103 | 55 | 13 | > 51.3 | > 6260 | > 51.3 | 7.5 | > 20 | 57 | >6255 | – | – | – | – | – |
| Cc1ccc(CNC(=O)c2[nH]c3ccc(Cl)cc3c2S(=O)(=O)c2cc(C)cc(C)c2)cc1 | > 21.2 | >10105 | 215 | 2.1 | 385 | 103 | 183 | 21.2 | 10100 | > 21.2 | > 20 | > 20 | 50 | >10105 | – | – | – | – | – |
| Cc1cc(C)cc(S(=O)(=O)c2c(C(=O)NCc3ccc(N(C)C)cc3)[nH]c3ccc(Cl)cc23)c1 | > 40.3 | >3332 | 1030 | 12.1 | 322 | 85 | 27 | 40.7 | 3360 | > 40.3 | – | – | – | >3332 | – | – | – | – | – |
| Cc1cccc(CCNC(=O)c2[nH]c3ccc(Cl)cc3c2S(=O)(=O)c2cc(C)cc(C)c2)c1 | > 51.9 | – | 1200 | 6.2 | 260 | 194 | 42 | > 52 | > 8380 | – | > 20 | > 20 | 190 | >8383 | > 25 | 1300 | 5 | 7.3 | 31 |
| Cc1cc(C)cc(S(=O)(=O)c2c(C(=O)NCCc3ccccc3Cl)[nH]c3ccc(Cl)cc23)c1 | 45 | – | 250 | 4 | 37 | 63 | 9.3 | 45 | 11200 | – | 3.14 | > 20 | 131 | 11243 | > 10 | 270 | 6 | 9.4 | 24 |
| Cc1cc(C)cc(S(=O)(=O)c2c(C(=O)NCC(C)c3ccccc3)[nH]c3ccc(Cl)cc23)c1 (racemic) | > 19.9 | >94938 | 291 | 0.21 | 29 | 1386 | 138 | 19.9 | 94900 | > 19.9 | – | – | – | >94938 | – | – | – | – | – |
| O=C1Nc2ccc(Cl)cc2[C@@](C#CC2CC2)(C(F)(F)F)O1 [EFAVIRENZ] | > 0.317 | – | 160 | 15.9 | 130 | – | – | > 15.8 | – | 0.76 | – | – | – | – | > 10 | – | – | – | 22 |
| Cc1ccnc2c1NC(=O)c1cccnc1N2C1CC1 [NEVIRAPINE] | > 3.76 | – | > 3760 | 112 | > 3760 | – | – | > 18.8 | – | > 3.76 | – | – | – | – | > 10 | – | – | – | 60 |
| Cc1cc(C)cc(S(=O)(=O)c2c(C(=O)NCCc3ccc(Cl)cc3)[nH]c3ccc(Cl)cc23)c1 | 32.4 | – | 1700 | 53.8 | ≥ 2000 | 36 | >=37 | 32.4 | 602 | – | 0.06 | > 20 | 89 | 602 | > 10 | 960 | 3.5 | 68 | 190 |
| Cc1ccc(CCNC(=O)c2[nH]c3ccc(Cl)cc3c2S(=O)(=O)c2cc(C)cc(C)c2)cc1 | > 51.9 | – | 1800 | 22.9 | > 50000 | 79 | 2183 | > 52 | > 2270 | – | > 20 | > 20 | 2000 | >2268 | > 50 | 16200 | – | 33 | – |
| COc1ccc(CNC(=O)c2[nH]c3ccc(Cl)cc3c2S(=O)(=O)c2cc(C)cc(C)c2)cc1 | > 39.2 | >186557 | 21 | 0.21 | 21 | 100 | 100 | 39.9 | 190000 | > 39.2 | > 20 | > 20 | 3.7 | >186557 | – | – | – | – | – |
| Cc1cc(C)cc(S(=O)(=O)c2c(C(=O)NCc3ccc([N+](=O)[O-])cc3)[nH]c3ccc(Cl)cc23)c1 | > 50.2 | >25103 | 70 | 2 | 120 | 35 | 60 | > 50.2 | > 25100 | > 50.2 | 0.218 | > 20 | 50 | >25103 | – | – | – | – | – |
